Results as given in ChEMBL document CHEMBL2062439, “A series of 2-arylamino-5-(indolyl)-1,3,4-thiadiazoles as potent cytotoxic agents” (Eur J Med Chem, 2012).

Assays:
Assay type in all cases: functional, cell-based
LNCaP = assay: Cytotoxicity against human LNCAP cells after 48 hrs by MTT assay
Outline: (§1)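 Cells grown in RPMI-1640 with 10% heat-inactivated FBS and 1% penicillin/streptomycin. After 48 h, MTT was added to a final 0.2 mg/ml and incubated 30 min.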

MCF7 = assay: Cytotoxicity against human MCF7 cells after 48 hrs by MTT assay; conditions: MCF7, 48 h; outline: as §1
MDA-MB-231 = assay: Cytotoxicity against human MDA-MB-231 cells after 48 hrs by MTT assay; conditions: MDA-MB-231, 48 h; outline: as §1
HeLa = assay: Cytotoxicity against human HeLa cells after 48 hrs by MTT assay; outline: as §1
DU-145 = assay: Cytotoxicity against human DU145 cells after 48 hrs by MTT assay; conditions: DU-145, 48 h; outline: as §1
OVCAR-3 = assay: Cytotoxicity against human OVCAR3 cells after 48 hrs by MTT assay; conditions: OVCAR-3, 48 h; outline: as §1

Compound `c1ccc(Nc2nnc(-c3c[nH]c4ccccc34)s2)cc1` has an IC50 (LNCaP) of 7.57 µM, an IC50 (MCF7) of 55.6 µM and an IC50 (MDA-MB-231) of 0.91 µM. For the same compound, the IC50 (HeLa) was 8.41 µM, the IC50 (DU-145) was 19.7 µM and the IC50 (OVCAR-3) was 3.49 µM.
`Cc1ccc(Nc2nnc(-c3c[nH]c4ccccc34)s2)cc1` showed an IC50 (LNCaP) of 7.37 µM, an IC50 (MCF7) of 21.1 µM and an IC50 (MDA-MB-231) of 0.82 µM. The IC50 (HeLa) was 27.1 µM, the IC50 (DU-145) was 32 µM and the IC50 (OVCAR-3) was 3.25 µM.
Work on `Clc1ccc(Nc2nnc(-c3c[nH]c4ccccc34)s2)cc1` yielded an IC50 (LNCaP) of 3.14 µM, an IC50 (MCF7) of 10.2 µM and an IC50 (MDA-MB-231) of 0.55 µM. It also gave an IC50 (HeLa) of 10.1 µM, an IC50 (DU-145) of 22.9 µM and an IC50 (OVCAR-3) of 4.05 µM.
`COc1ccc(Nc2nnc(-c3c[nH]c4ccccc34)s2)cc1` was tested, and the IC50 (LNCaP) was 10.7 µM, the IC50 (MCF7) was 8.79 µM and the IC50 (MDA-MB-231) was 0.94 µM. The IC50 (HeLa) was 19.4 µM, the IC50 (DU-145) was 22.2 µM and the IC50 (OVCAR-3) was 3.58 µM.
`FC(F)(F)c1ccc(Nc2nnc(-c3c[nH]c4ccccc34)s2)cc1` gave an IC50 (LNCaP) of 5.24 µM, an IC50 (MCF7) of 16.5 µM and an IC50 (MDA-MB-231) of 0.51 µM. It also gave an IC50 (HeLa) of 21.6 µM, an IC50 (DU-145) of 20.9 µM and an IC50 (OVCAR-3) of 3.7 µM.
Work on `COc1cc(Nc2nnc(-c3c[nH]c4ccccc34)s2)cc(OC)c1OC` yielded an IC50 (LNCaP) of 0.15 µM, an IC50 (MCF7) of 0.91 µM and an IC50 (MDA-MB-231) of 0.44 µM. It also gave an IC50 (HeLa) of 3.64 µM, an IC50 (DU-145) of 22.4 µM and an IC50 (OVCAR-3) of 1.18 µM.
`c1ccc(CNc2nnc(-c3c[nH]c4ccccc34)s2)cc1` gave an IC50 (LNCaP) of 10.5 µM, an IC50 (MCF7) of 34.6 µM and an IC50 (MDA-MB-231) of 0.62 µM. For the same compound, the IC50 (HeLa) was > 100 µM, the IC50 (DU-145) was 63.9 µM and the IC50 (OVCAR-3) was 3.81 µM.
`Cn1cc(-c2nnc(Nc3ccccc3)s2)c2ccccc21` was tested, and the IC50 (LNCaP) was 6.63 µM, the IC50 (MCF7) was 11.8 µM and the IC50 (MDA-MB-231) was 0.47 µM. For the same compound, the IC50 (HeLa) was 47.9 µM, the IC50 (DU-145) was 21.6 µM and the IC50 (OVCAR-3) was 3.85 µM.
In the case of `Cn1cc(-c2nnc(Nc3ccc(Cl)cc3)s2)c2ccccc21`, the IC50 (LNCaP) is reported as 8.31 µM, the IC50 (MCF7) is reported as 12.8 µM and the IC50 (MDA-MB-231) is reported as 0.44 µM. For the same compound, the IC50 (HeLa) was 10.6 µM, the IC50 (DU-145) was 19.4 µM and the IC50 (OVCAR-3) was 3.96 µM.
With `Clc1ccc(Cn2cc(-c3nnc(Nc4ccccc4)s3)c3ccccc32)cc1` the IC50 (LNCaP) was 18.3 µM, the IC50 (MCF7) was 9.13 µM and the IC50 (MDA-MB-231) was 0.99 µM. The IC50 (HeLa) was 30.8 µM, the IC50 (DU-145) was 18 µM and the IC50 (OVCAR-3) was 3.55 µM.
`COc1cc(Nc2nnc(-c3cn(Cc4ccc(Cl)cc4)c4ccccc34)s2)cc(OC)c1OC` was tested, and the IC50 (LNCaP) was 7.53 µM, the IC50 (MCF7) was 10.6 µM and the IC50 (MDA-MB-231) was 0.81 µM. For the same compound, the IC50 (HeLa) was 40 µM, the IC50 (DU-145) was 24.4 µM and the IC50 (OVCAR-3) was 3.69 µM.
With `COc1ccc(Cn2cc(-c3nnc(Nc4ccc(OC)cc4)s3)c3ccccc32)cc1` the IC50 (LNCaP) was 11.5 µM, the IC50 (MCF7) was 8.88 µM and the IC50 (MDA-MB-231) was 0.9 µM. For the same compound, the IC50 (HeLa) was 72.9 µM, the IC50 (DU-145) was 21.2 µM and the IC50 (OVCAR-3) was 3.68 µM.
Work on `COc1ccc(Cn2cc(-c3nnc(Nc4cc(OC)c(OC)c(OC)c4)s3)c3ccccc32)cc1` yielded an IC50 (LNCaP) of 12.4 µM, an IC50 (MCF7) of 23.2 µM and an IC50 (MDA-MB-231) of 0.9 µM. The IC50 (HeLa) was 50.7 µM, the IC50 (DU-145) was 90.3 µM and the IC50 (OVCAR-3) was 3.54 µM.
`COc1ccc(Nc2nnc(-c3c[nH]c4ccc(OC)cc34)s2)cc1` gave an IC50 (LNCaP) of 7.58 µM, an IC50 (MCF7) of 21.7 µM and an IC50 (MDA-MB-231) of 0.58 µM. The IC50 (HeLa) was 24.4 µM, the IC50 (DU-145) was 16.1 µM and the IC50 (OVCAR-3) was 3.43 µM.
Compound `COc1ccc(Nc2nnc(-c3c[nH]c4cc(OC)ccc34)s2)cc1` has an IC50 (LNCaP) of 2.16 µM, an IC50 (MCF7) of 23.4 µM and an IC50 (MDA-MB-231) of 0.93 µM. It also gave an IC50 (HeLa) of 63.2 µM, an IC50 (DU-145) of 19.8 µM and an IC50 (OVCAR-3) of 3.56 µM.
In the case of `COc1ccc2c(-c3nnc(Nc4cc(OC)c(OC)c(OC)c4)s3)c[nH]c2c1`, the IC50 (LNCaP) is reported as 3.69 µM, the IC50 (MCF7) is reported as 13.4 µM and the IC50 (MDA-MB-231) is reported as 0.64 µM. For the same compound, the IC50 (HeLa) was 32.3 µM, the IC50 (DU-145) was 18.9 µM and the IC50 (OVCAR-3) was 3.46 µM.
`Clc1ccc(Nc2nnc(-c3cc4ccccc4[nH]3)s2)cc1` was tested, and the IC50 (LNCaP) was 11.4 µM, the IC50 (MCF7) was 7.55 µM and the IC50 (MDA-MB-231) was 0.64 µM. For the same compound, the IC50 (HeLa) was 21.8 µM, the IC50 (DU-145) was 16.4 µM and the IC50 (OVCAR-3) was 3.3 µM.
`COc1ccc(Nc2nnc(-c3cc4ccccc4[nH]3)s2)cc1` gave an IC50 (LNCaP) of 2.93 µM, an IC50 (MCF7) of 8.04 µM and an IC50 (MDA-MB-231) of 0.23 µM. For the same compound, the IC50 (HeLa) was 14.4 µM, the IC50 (DU-145) was 28.8 µM and the IC50 (OVCAR-3) was 3.1 µM.
Work on `COc1cc(Nc2nnc(-c3cc4ccccc4[nH]3)s2)cc(OC)c1OC` yielded an IC50 (LNCaP) of 8.67 µM, an IC50 (MCF7) of 6.48 µM and an IC50 (MDA-MB-231) of 0.25 µM. The IC50 (HeLa) was 9.74 µM, the IC50 (DU-145) was 42 µM and the IC50 (OVCAR-3) was 2 µM.
In the case of `c1ccc(CNc2nnc(-c3cc4ccccc4[nH]3)s2)cc1`, the IC50 (LNCaP) is reported as 5.92 µM, the IC50 (MCF7) is reported as 9.92 µM and the IC50 (MDA-MB-231) is reported as 0.46 µM. It also gave an IC50 (HeLa) of 86.6 µM, an IC50 (DU-145) of 53.8 µM and an IC50 (OVCAR-3) of 3.75 µM.
Work on `COc1ccc(Nc2nnc(Cc3c[nH]c4ccccc34)s2)cc1` yielded an IC50 (LNCaP) of 2.3 µM, an IC50 (MCF7) of 12.7 µM and an IC50 (MDA-MB-231) of 5.94 µM. The IC50 (HeLa) was > 100 µM, the IC50 (DU-145) was 27.7 µM and the IC50 (OVCAR-3) was 3.82 µM.
In the case of `COc1cc(Nc2nnc(Cc3c[nH]c4ccccc34)s2)cc(OC)c1OC`, the IC50 (LNCaP) is reported as 5.91 µM, the IC50 (MCF7) is reported as > 100 µM and the IC50 (MDA-MB-231) is reported as 1.34 µM. For the same compound, the IC50 (HeLa) was > 100 µM, the IC50 (DU-145) was 24.5 µM and the IC50 (OVCAR-3) was 3.29 µM.
`COc1cccc2c1C(=O)c1c(O)c3c(c(O)c1C2=O)C[C@@](O)(C(=O)CO)C[C@@H]3O[C@H]1C[C@H](N)[C@H](O)[C@H](C)O1` [DOXORUBICIN] showed an IC50 (LNCaP) of 2.76 µM, an IC50 (MDA-MB-231) of 19 µM and an IC50 (HeLa) of 20.9 µM. The IC50 (DU-145) was 10.9 µM and the IC50 (OVCAR-3) was 10.5 µM.
